One may read the IC50 as the concentration needed to halve the response being measured.

The results in this text go back to ChEMBL document CHEMBL5257020, “Discovery of a 9-mer Cationic Peptide (LTX-315) as a Potential First in Class Oncolytic Peptide” (J Med Chem, 2016).

The assay concerns the target Cytochrome P450 2C8 (Homo sapiens, UniProt P10632). Kind of assay: Inhibition of CYP2C8 in human liver microsomes using paclitaxel as substrate assessed as reduction in substrate hydroxylation incubated for 5 mins in presence of beta-NADPH measured by LC-MS/MS analysis. The assay is classed as ADME, Microsome. The method, boiled down: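 Pooled human liver microsomes (50 donors) in 100 mM phosphate, pH 7.4, with 2 mM β-NADPH. Protein 0.1 mg/mL (2A6, 2C8, 2C9, 2E1, 3A4) or 0.3 mg/mL (1A2, 2B6, 2C19, 2D6). Test article 0–100 μM final, preincubated ~37 °C 5 or 30 min before isoform-selective substrate. Quenched in methanol with internal standard. Metabolite measured by LC–MS/MS against standard curve. Duplicates, with selective inhibitor positive controls.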
(Liver microsomes are a subcellular fraction often used to study metabolism.)

Where a SMILES comes first, the peptide text is derived from it. [ ]: non-standard residue; d: D form. ξ: configuration not given here. ξDip = NC(C(=O)O)C(c1ccccc1)c1ccccc1

Chain of Cytochrome P450 2C8 (P10632 whole entry, canonical isoform): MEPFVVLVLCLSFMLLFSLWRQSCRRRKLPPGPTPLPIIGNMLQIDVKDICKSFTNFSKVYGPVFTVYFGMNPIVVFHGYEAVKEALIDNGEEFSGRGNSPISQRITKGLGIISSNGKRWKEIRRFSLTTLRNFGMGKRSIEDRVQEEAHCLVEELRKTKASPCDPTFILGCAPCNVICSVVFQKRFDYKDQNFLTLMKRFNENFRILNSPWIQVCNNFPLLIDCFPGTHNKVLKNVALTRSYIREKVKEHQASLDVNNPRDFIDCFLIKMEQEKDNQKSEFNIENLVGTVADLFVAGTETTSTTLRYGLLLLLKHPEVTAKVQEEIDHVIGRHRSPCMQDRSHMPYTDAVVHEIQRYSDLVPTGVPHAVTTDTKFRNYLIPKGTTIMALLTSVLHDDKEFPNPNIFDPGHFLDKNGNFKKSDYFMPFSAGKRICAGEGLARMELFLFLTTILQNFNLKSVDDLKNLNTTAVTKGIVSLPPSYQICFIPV

With `NCCCC[C@H](NC(=O)C(NC(=O)[C@H](Cc1c[nH]c2ccccc12)NC(=O)[C@H](CCCCN)NC(=O)[C@H](CCCCN)NC(=O)[C@H](Cc1c[nH]c2ccccc12)NC(=O)[C@H](Cc1c[nH]c2ccccc12)NC(=O)[C@H](CCCCN)NC(=O)[C@@H](N)CCCCN)C(c1ccccc1)c1ccccc1)C(N)=O` (stereo partly specified) (H-KKWWKKW[ξDip]K-NH2), the IC50 is 10.2 µM.
